We go through 35 molecules from ChEMBL document CHEMBL1158625, “Design of 1-piperazinyl-4-arylphthalazines as potent Smoothened antagonists” (Bioorg Med Chem Lett, 2010).

As usually defined, the inhibition is how much of the control response was suppressed. Higher therefore signals a strong effect. The term pIC50 denotes −log10 of the IC50, conventionally taken in molar units.

One data set deals with CYP2D6 (Homo sapiens, UniProt P10635). The experiment in a line: Inhibition of human CYP2D6 at 3 uM by HPLC-MS. The class given is ADME.
Data set [1] in a line: Metabolic stability in human liver microsome assessed as compound turnover after 30 mins. The class given is ADME. As to conditions: liver microsomes, read-out: Stability. The essentials:
(§1)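 Pooled human or rat liver microsomes (0.25 mg/mL), 37 °C, phosphate buffer pH 7.4, test compound 1 µM; NADPH 1 mM final; quenched at 0 or 30 min with organic solvent; unchanged parent by reversed-phase LC-MS/MS; percent turnover from peak area at 30 versus 0 min.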
Background: Liver microsomes are a subcellular fraction often used to study metabolism.

A short description of data set [2]: Metabolic stability in rat liver microsome assessed as compound turnover after 30 mins. As to conditions: liver microsomes, read-out: Stability. The class given is ADME. The essentials: as §1
A further data set has as its target CYP3A4 (Homo sapiens, UniProt P08684). As to the kind of experiment: Inhibition of human CYP3A4 at 3 uM by HPLC-MS. The class given is ADME.
The next data set deals with Protein smoothened (Mus musculus, UniProt P56726). The experiment in a line: Inhibition of mouse SMO expressed in NIH-3T3 cells. The class given is cell-based, NIH3T3.

pIC50: −log10 of the molar value.

Sequence of CYP3A4 (P08684 whole entry): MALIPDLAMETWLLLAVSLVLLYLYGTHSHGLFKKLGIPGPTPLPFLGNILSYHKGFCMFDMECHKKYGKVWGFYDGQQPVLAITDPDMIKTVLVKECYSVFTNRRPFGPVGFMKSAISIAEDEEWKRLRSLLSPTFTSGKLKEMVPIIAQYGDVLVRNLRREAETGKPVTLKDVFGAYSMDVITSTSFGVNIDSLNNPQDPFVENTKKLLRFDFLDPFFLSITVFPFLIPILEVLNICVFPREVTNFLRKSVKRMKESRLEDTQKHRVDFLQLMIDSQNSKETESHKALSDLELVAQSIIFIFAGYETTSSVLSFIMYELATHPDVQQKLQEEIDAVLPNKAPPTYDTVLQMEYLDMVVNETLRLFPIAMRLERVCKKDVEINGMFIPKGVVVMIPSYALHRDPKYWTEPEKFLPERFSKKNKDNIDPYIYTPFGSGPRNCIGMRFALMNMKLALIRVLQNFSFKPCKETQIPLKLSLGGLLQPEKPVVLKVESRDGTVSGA
Sequence of CYP2D6 (P10635 whole entry): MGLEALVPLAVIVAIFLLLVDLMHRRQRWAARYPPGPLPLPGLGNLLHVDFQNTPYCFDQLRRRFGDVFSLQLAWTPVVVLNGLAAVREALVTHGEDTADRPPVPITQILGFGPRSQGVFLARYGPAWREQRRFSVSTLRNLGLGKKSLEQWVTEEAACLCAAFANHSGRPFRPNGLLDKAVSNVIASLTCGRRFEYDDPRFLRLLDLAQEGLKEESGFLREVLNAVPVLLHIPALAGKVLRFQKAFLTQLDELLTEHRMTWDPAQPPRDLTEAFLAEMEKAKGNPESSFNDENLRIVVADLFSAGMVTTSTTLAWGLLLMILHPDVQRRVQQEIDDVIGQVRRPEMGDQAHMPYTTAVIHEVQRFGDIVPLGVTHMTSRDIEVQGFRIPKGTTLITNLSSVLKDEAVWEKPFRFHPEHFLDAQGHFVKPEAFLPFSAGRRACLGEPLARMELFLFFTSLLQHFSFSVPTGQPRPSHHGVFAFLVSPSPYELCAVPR
Sequence of Protein smoothened (P56726 whole entry): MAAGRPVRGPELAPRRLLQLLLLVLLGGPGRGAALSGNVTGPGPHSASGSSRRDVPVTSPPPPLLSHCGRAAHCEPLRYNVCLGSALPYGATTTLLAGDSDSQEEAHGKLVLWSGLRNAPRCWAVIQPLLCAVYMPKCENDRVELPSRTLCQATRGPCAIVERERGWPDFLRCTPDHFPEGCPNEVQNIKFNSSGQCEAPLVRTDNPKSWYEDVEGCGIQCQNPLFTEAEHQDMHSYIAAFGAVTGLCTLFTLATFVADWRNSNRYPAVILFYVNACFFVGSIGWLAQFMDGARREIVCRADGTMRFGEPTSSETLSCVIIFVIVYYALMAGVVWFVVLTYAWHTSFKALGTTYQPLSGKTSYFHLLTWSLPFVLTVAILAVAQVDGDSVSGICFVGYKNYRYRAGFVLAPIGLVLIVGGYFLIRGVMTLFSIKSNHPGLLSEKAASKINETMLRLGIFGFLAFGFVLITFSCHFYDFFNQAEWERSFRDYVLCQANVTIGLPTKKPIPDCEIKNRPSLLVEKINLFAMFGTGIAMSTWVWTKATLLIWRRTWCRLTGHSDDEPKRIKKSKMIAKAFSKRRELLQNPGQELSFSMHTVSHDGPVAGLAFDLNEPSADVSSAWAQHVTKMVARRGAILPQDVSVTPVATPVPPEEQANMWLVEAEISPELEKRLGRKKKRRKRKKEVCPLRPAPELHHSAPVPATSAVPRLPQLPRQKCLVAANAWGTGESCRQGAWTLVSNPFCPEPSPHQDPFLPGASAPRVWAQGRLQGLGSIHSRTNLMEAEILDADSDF

`Cc1ccc(-c2nnc(N3CCN(C(=O)c4ccccc4)C[C@H]3C)c3ccccc23)cc1`: the inhibition at 3 µM on CYP2D6 and at CYP3A4 was < 10% each time. Moreover, the metabolised at 0.5 h came out at 56% in data set [1] and 55% in data set [2].
As for `C[C@@H]1CN(C(=O)c2ccccc2)CCN1c1nnc(-c2ccc(C#N)cc2)c2ccccc12`, the inhibition at 3 µM on CYP2D6 was < 10%; at CYP3A4, 12%. Moreover, the metabolised at 0.5 h in data set [1] and in data set [2] was < 10% throughout.
Consider `N#Cc1cccc(-c2nnc(N3CCN(C(=O)c4ccccc4)CC3)c3ccccc23)c1`, for which the inhibition at 3 µM is 18% against CYP2D6 and < 10% on CYP3A4. Also, the metabolised at 0.5 h in data set [1] and in data set [2] was 10% throughout.
Take `C[C@@H]1CN(C(=O)c2ccccc2)CCN1c1nnc(-c2ccc(C(C)(C)C)cc2)c2ccccc12`: the inhibition at 3 µM is 10% at CYP2D6 and 25% against CYP3A4. Further, the metabolised at 0.5 h was found to be 89% in data set [1] and 94% in data set [2].
For `C[C@H]1CN(c2nnc(-c3ccncc3)c3ccccc23)CCN1C(=O)c1ccccc1`, the inhibition at 3 µM amounted to 52% on CYP2D6 and 58% on CYP3A4. In addition, the metabolised at 0.5 h in data set [1] stood at 10%; in data set [2] it was 25%.
On the same counts, the results for `COc1cccc(-c2nnc(N3CCN(C(=O)c4ccccc4)CC3)c3ccccc23)c1` are 19%, < 10%, 43% and 33%.
On the same counts, the results for `C[C@H]1CN(c2nnc(-c3ccc(Cl)cc3)c3ccccc23)CCN1C(=O)c1ccccc1` are 43%, 40%, < 10% and < 10%.
Regarding `O=C(c1ccccc1)N1CCN(c2nnc(-c3ccc(Cl)c(Cl)c3)c3ccccc23)CC1`, the metabolised at 0.5 h in data set [1] came out at 31%; in data set [2], 10%. Also, the inhibition at 3 µM against CYP3A4 is < 10%.
With `CC(C)c1ccc(-c2nnc(N3CCN(C(=O)c4ccccc4)C[C@H]3C)c3ccccc23)cc1`, the inhibition at 3 µM against CYP2D6 came out at 20%; against CYP3A4, 14%. Further, the metabolised at 0.5 h is 41% in data set [1] and 73% in data set [2].
For `CC(=O)N1CCN(c2nnc(-c3ccccc3)c3ccccc23)CC1`, the inhibition at 3 µM at CYP2D6 amounted to 29%. Further, the metabolised at 0.5 h in data set [1] and in data set [2] was 10% throughout.
On to `C[C@@H]1CN(C(=O)c2ccccc2)CCN1c1nnc(-c2ccc(Cl)cc2)c2ccccc12`, for which the inhibition at 3 µM was 60% at CYP2D6 and < 10% against CYP3A4. In addition, the metabolised at 0.5 h in data set [1] turned out to be 38%; in data set [2], 12%.
With `C[C@H]1CN(C(=O)c2ccccc2)CCN1c1nnc(-c2ccccc2)c2ccccc12`, the metabolised at 0.5 h in data set [1] was < 10%; in data set [2], 23%.
For the molecule `C[C@H]1CN(c2nnc(-c3cccnc3)c3ccccc23)CCN1C(=O)c1ccccc1`, the inhibition at 3 µM was < 10% on CYP2D6 and 12% on CYP3A4. The metabolised at 0.5 h came to 10% in data set [1] and 12% in data set [2].
With `O=C(c1ccccc1)N1CCN(c2nnc(-c3ccc(Cl)cc3)c3ccccc23)CC1`, the inhibition at 3 µM was 24% against CYP2D6 and 16% against CYP3A4. In addition, the metabolised at 0.5 h is 20% in data set [1] and 10% in data set [2].
On the same counts, the results for `C[C@H]1CN(c2nnc(-c3ccc(C(F)(F)F)cc3)c3ccccc23)CCN1C(=O)c1ccccc1` are < 10%, 49%, < 10% and < 10%.
On the same counts, the results for `Cc1ccc(-c2nnc(N3CCN(C(=O)c4ccccc4)[C@@H](C)C3)c3ccccc23)cc1` are 10%, 13%, 38% and 43%.
On the same counts, the results for `C[C@H]1CN(c2nnc(N3CC=CC=N3)c3ccccc23)CCN1C(=O)c1ccccc1` are 15%, < 10%, < 10% and < 10%.
In the case of `C[C@H]1CN(c2nnc(-c3ncco3)c3ccccc23)CCN1C(=O)c1ccccc1`, the figures for the inhibition at 3 µM on CYP2D6 and against CYP3A4 were 27% and < 10%, respectively. For the same molecule, the figures for the metabolised at 0.5 h in data set [1] and in data set [2] were 10% and 23%, respectively.
On the same counts, the results for `O=C(c1ccccc1)N1CCN(c2nnc(-c3ccc(F)cc3)c3ccccc23)CC1` are 29%, < 10%, 17% and 10%.
On the same counts, the results for `O=C(c1ccccc1)N1CCN(c2nnc(-c3ccccc3)c3ccccc23)CC1` are 11%, < 10%, 19% and 12%.
On the same counts, the results for `C[C@@H]1CN(c2nnc(-c3ccccc3)c3ccccc23)CCN1C(=O)c1ccccc1` are < 10%, < 10%, 17% and 21%.
Turning to `C[C@H]1CN(c2nnc(-c3ccccn3)c3ccccc23)CCN1C(=O)c1ccccc1`, the inhibition at 3 µM against CYP2D6 and on CYP3A4 was < 10% throughout. The metabolised at 0.5 h in data set [1] and in data set [2] was < 10% throughout.
On to `O=C(c1nccs1)N1CCN(c2nnc(-c3ccccc3)c3ccccc23)CC1`, for which the inhibition at 3 µM is 89% at CYP2D6 and < 10% at CYP3A4. For the same molecule, the metabolised at 0.5 h in data set [1] is 48%; in data set [2], 25%.
On the same counts, the results for `C[C@@H]1CN(C(=O)c2ccccc2)CCN1c1nnc(-c2ccc(CO)cc2)c2ccccc12` are < 10%, 15%, 14% and 13%.
Take `O=C(c1ccccc1)N1CCN(c2nnc(-c3ccccc3Cl)c3ccccc23)CC1`: the inhibition at 3 µM against CYP2D6 and against CYP3A4 was < 10% throughout. Moreover, the figures for the metabolised at 0.5 h in data set [1] and in data set [2] were 62% and 15%, respectively.
With `C[C@H]1CN(c2nnc(-c3ccc(F)cc3)c3ccccc23)CCN1C(=O)c1ccccc1`, the results for the inhibition at 3 µM against CYP2D6 and at CYP3A4 were 18% and 20%, respectively. Besides, the metabolised at 0.5 h in data set [1] came out at 10%; in data set [2] it was 15%.
Take `C[C@@H]1CN(C(=O)c2ccccc2)CCN1c1nnc(-c2ccc(C3CC3)cc2)c2ccccc12`: the values for the inhibition at 3 µM on CYP2D6 and against CYP3A4 were < 10% and 31%, respectively. Further, the metabolised at 0.5 h is 34% in data set [1] and 21% in data set [2].
On the same counts, the results for `COc1ccc(-c2nnc(N3CCN(C(=O)c4ccccc4)CC3)c3ccccc23)cc1` are 19%, < 10%, 27% and 22%.
On the same counts, the results for `Cc1ccccc1-c1nnc(N2CCN(C(=O)c3ccccc3)CC2)c2ccccc12` are 24%, < 10%, 90% and 40%.
On the same counts, the results for `C[C@@H]1CN(C(=O)c2ccccc2)CCN1c1nnc(-c2ccc(N(C)C)cc2)c2ccccc12` are 26%, 90%, 59% and 82%.
Consider `Cc1ccc(-c2nnc(N3CCN(C(=O)c4ccccc4)CC3)c3ccccc23)cc1`, for which the inhibition at 3 µM on CYP2D6 and on CYP3A4 was < 10% throughout. Also, the figures for the metabolised at 0.5 h in data set [1] and in data set [2] were 45% and 72%, respectively.
In the case of `C[C@H]1CN(c2nnc(-c3ccccc3)c3ccccc23)CCN1C(=O)c1ccccc1`, the inhibition at 3 µM on CYP2D6 was 11%; against CYP3A4, < 10%. Also, the metabolised at 0.5 h is < 10% in data set [1] and 21% in data set [2].
For `C[C@@H]1CN(C(=O)c2ccccc2)CCN1c1nnc(-c2ccccc2)c2ccccc12`, the values for the inhibition at 3 µM against CYP2D6 and against CYP3A4 were 47% and < 10%, respectively. Further, the metabolised at 0.5 h in data set [1] was determined as 44%; in data set [2] it was 39%.
On the same counts, the results for `O=C(c1ccco1)N1CCN(c2nnc(-c3ccccc3)c3ccccc23)CC1` are 48%, < 10%, 43% and 32%.
As to `O=C(c1cccs1)N1CCN(c2nnc(-c3ccccc3)c3ccccc23)CC1`, the pIC50 against Protein smoothened is 7.66.
